Experimental data pooled from the literature.
Lines come from different studies, so protocols differ.
Target: Serine/threonine-protein kinase Nek9 (NEK9, Homo sapiens, UniProt Q8TD19)
Sequence (Q8TD19 1-979, as in one of the studies): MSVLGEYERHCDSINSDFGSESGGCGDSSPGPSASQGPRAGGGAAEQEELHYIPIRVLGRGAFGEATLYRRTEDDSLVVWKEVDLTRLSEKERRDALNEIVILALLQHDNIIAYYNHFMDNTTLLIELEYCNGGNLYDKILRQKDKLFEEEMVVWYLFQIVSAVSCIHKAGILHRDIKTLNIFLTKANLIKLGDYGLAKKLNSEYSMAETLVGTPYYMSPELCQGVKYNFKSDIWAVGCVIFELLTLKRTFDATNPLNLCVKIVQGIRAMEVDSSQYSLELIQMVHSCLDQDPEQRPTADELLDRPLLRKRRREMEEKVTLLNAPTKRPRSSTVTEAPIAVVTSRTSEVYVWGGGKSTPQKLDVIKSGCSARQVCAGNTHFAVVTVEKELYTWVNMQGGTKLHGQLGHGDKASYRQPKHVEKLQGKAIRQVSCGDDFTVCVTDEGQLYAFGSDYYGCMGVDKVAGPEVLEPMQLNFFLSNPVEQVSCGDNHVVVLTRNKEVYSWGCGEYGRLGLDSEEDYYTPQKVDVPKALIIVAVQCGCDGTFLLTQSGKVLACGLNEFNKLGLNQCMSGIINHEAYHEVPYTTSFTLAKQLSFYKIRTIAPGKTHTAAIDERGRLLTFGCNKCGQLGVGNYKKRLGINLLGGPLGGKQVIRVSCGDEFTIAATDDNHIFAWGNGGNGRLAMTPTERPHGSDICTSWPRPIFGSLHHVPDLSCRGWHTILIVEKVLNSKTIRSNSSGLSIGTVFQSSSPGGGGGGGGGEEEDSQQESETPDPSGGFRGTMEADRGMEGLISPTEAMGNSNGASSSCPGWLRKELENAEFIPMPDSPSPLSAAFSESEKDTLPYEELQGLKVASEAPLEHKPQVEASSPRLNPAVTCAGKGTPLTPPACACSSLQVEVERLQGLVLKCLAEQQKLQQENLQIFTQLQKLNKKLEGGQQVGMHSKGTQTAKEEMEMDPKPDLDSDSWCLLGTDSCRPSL

Compound | assay | setting | remaining binding [%]
O=C1NC(c2ccccn2)Sc2ccccc21 (stereo not shown) | cell-free assay, competition with immobilised ligand | 1 µM | 75
O=C(NCCCN1CCOCC1)c1ccc(Nc2nccc(-c3cc4ccccc4s3)n2)cc1 | binding, competition with immobilised ligand | 1 µM | 73
C=CC(=O)N1CCC(C(=O)NCC(=O)N2CCN(c3nc(-c4cnc(N)nc4C(F)F)nc(N4CCOCC4)n3)CC2)CC1 | binding, competition with immobilised ligand | 1 µM | 100
Cc1cc(-n2nc(Cc3cc(F)cc(C(F)(F)F)c3)nc2C)ccc1C(N)=O | cell-free assay, competition with immobilised ligand | 1 µM | 100
CCN1CCN(Cc2ccc(C(=O)Nc3ccc(C)c(Oc4ccc5c(c4)CC(=O)N5)c3)cc2C(F)(F)F)CC1 | binding, competition with immobilised ligand | 1 µM | 100
Cc1nc(Cc2cccc(C(F)(F)F)c2)sc1-c1ccc(C(N)=O)nc1 | cell-free assay, competition with immobilised ligand | 1 µM | 100
O=C(NCCCN1CCOCC1)c1ccc(Nc2ncc(Cl)c(-c3ccc(Cl)s3)n2)cc1 | binding, competition with immobilised ligand | 1 µM | 13
CN(C)C(=O)Cn1cc(-c2nc([C@@](C)(c3ccc(-c4cnc(N)nc4)cc3)C3CC3)no2)cn1 | cell-free assay, competition with immobilised ligand | 1 µM | 95
COc1ccnn2ncc(-c3ccnc(N(C)C)n3)c12 | binding | 1 µM | 100
O=C(NCC1CCOCC1)c1n[nH]cc1NC(=O)c1c(F)cccc1F | binding, competition with immobilised ligand | 1 µM | 92
O=C(c1ccc(Nc2nccc(-c3cc4ccccc4s3)n2)cc1)N1CCC(N2CCCC2)CC1 | binding, competition with immobilised ligand | 1 µM | 100
c1cncc(-c2cccc(Nc3nccc(NC4CCCCC4)n3)c2)c1 | binding, competition with immobilised ligand | 10 µM | 95
CN(C)c1nccc(-c2cnc3ncccn23)n1 | binding | 1 µM | 88
COc1ccc2cc(OCC3(C(=O)O)CN(C(=O)c4ccc(F)cc4)C3)ccc2c1 | cell-free assay, competition with immobilised ligand | 1 µM | 100
C[C@H]1CCN(c2nccc(-c3cnn4ncccc34)n2)C1 | binding | 1 µM | 100
Cc1c(NC(=O)c2cc(C(N)=O)nc3cc(F)ccc23)c(C(F)(F)F)nn1Cc1ccc(C#N)cc1 | cell-free assay, competition with immobilised ligand | 1 µM | 95
CN(CCCC(F)(F)F)c1nccc(-c2cnn3ncccc23)n1 | binding | 1 µM | 100
NS(=O)(=O)c1cc(NC(=O)C2(c3ccccc3Cl)CC2)ccc1Oc1cccc(Cl)c1 | cell-free assay, competition with immobilised ligand | 1 µM | 94
CN(C)c1nccc(-c2cnn3ncccc23)n1 | binding | 1 µM | 100
COc1cnc(Nc2cccc(S(N)(=O)=O)c2)nc1N1CCN(c2ccccc2)C(=O)C1 | binding, competition with immobilised ligand | 1 µM | 99
Nc1ncc2c(n1)-c1c([nH]c3ccc(C#CC4CC4)cc13)CCCC2 | binding, competition with immobilised ligand | 1 µM | 91
N[C@@H]1CCN(c2nccc(-c3cnn4ncccc34)n2)C1 | binding | 1 µM | 100
